Measured values reported in ChEMBL document CHEMBL1126647, “Fluorine-18-labeled progestin ketals: synthesis and target tissue uptake selectivity of potential imaging agents for receptor-positive breast tumors” (J Med Chem, 1993).

Columns and labels:
[1] = molecular target: T1, Progesterone receptor (Rattus norvegicus) (UniProt Q63449); experiment: Tissue distribution in fat 1 hr after [18F]4 injection into estrogen-primed immature rats at normal dose; assay type: functional, tissue-based; settings: Adipose tissue
T1 sequence (whole entry): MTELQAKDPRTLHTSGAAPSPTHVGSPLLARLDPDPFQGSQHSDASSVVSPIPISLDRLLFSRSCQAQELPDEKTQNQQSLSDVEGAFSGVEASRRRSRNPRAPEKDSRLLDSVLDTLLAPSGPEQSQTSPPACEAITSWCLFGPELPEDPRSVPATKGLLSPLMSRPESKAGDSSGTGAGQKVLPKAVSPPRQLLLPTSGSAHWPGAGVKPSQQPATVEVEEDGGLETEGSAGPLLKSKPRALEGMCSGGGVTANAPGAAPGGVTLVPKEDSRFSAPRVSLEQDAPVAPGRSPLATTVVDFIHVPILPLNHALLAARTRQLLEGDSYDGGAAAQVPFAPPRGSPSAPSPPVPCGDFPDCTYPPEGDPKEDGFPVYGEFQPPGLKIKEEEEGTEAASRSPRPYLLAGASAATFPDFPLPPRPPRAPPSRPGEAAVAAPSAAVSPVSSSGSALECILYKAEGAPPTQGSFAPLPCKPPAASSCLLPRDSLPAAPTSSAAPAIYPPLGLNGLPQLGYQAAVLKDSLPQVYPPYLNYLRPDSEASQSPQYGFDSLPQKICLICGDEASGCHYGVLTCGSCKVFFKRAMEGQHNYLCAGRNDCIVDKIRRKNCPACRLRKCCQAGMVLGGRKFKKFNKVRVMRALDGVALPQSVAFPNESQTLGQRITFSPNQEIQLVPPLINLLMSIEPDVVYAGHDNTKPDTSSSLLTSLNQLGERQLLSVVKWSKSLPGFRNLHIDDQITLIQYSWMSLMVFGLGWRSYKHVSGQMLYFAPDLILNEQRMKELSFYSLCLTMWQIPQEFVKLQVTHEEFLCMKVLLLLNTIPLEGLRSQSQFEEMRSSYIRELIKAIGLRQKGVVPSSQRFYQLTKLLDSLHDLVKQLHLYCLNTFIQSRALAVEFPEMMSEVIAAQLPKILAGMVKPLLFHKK
Method in brief: (§1)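 Female Sprague-Dawley rats, 23 days old, primed with estradiol 5 μg s.c. in 20% ethanol/sunflower oil on two days and used 24 h later. Under ether, they received 51 μCi tracer (30 Ci/mmol) iv via the tail vein in 0.1 mL 10% ethanol/saline. Killed by decapitation at 1 h; tissues weighed and gamma-counted. Results as %ID/g or tissue ratios, mean ± SD, n = 5.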

[2] = molecular target: T1, Progesterone receptor (Rattus norvegicus); experiment: Tissue distribution in liver 1 hr after [18F]4 injection into estrogen-primed immature rats co-injected with uterine uptake blocker (ORG 2058); assay type: functional, tissue-based
Method in brief: (§2)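 Blocking group: estrogen-primed immature female Sprague-Dawley rats (estradiol 5 μg s.c. ×2 days, used 24 h later). ORG 2058 18 μg was co-injected with the tracer dose iv via tail vein, 0.2 mL injection volume in 10% ethanol/saline. Killed 1 h later; tissues weighed and gamma-counted. Results as %ID/g or ratios, mean ± SD, n = 5.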

[3] = molecular target: T1, Progesterone receptor (Rattus norvegicus); experiment: Tissue distribution in uterus 1 hr after [18F]4 injection into estrogen-primed immature rats at low dose; assay type: functional, tissue-based
Method in brief: (§3)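 Estrogen-primed immature female Sprague-Dawley rats (estradiol 5 μg s.c. daily ×2, used 24 h later) were given a reduced tracer dose of 30 μCi in 0.04 mL 10% ethanol/saline, tail vein iv, under ether. Decapitated at 1 h; organs weighed and gamma-counted. Results as %ID/g or uterus/tissue ratio, mean ± SD, n = 5.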

[4] = molecular target: T1, Progesterone receptor (Rattus norvegicus); experiment: Tissue distribution in muscle 3 hr after [18F]4 injection into estrogen-primed immature rats; assay type: functional, tissue-based
Method in brief: (§4)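 Immature female Sprague-Dawley rats, estradiol-primed (5 μg s.c. in 20% ethanol/sunflower oil, two successive days, used 24 h later). Tracer (30 Ci/mmol) in 10% ethanol/saline was injected iv into the tail vein under ether anesthesia. Animals were decapitated 3 h postinjection; organs weighed and gamma-counted. %ID/g, mean ± SD, n = 5.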

[5] = molecular target: T1, Progesterone receptor (Rattus norvegicus); experiment: Tissue distribution in muscle 1 hr after [18F]4 injection into estrogen-primed immature rats co-injected with uterine uptake blocker (ORG2058); assay type: functional, tissue-based; method in brief: as §2
[6] = molecular target: T1, Progesterone receptor (Rattus norvegicus); experiment: Tissue distribution in uterus/muscle 3 hr after [18F]4 injection into estrogen-primed immature rats; assay type: functional, tissue-based
Method in brief: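 Immature female Sprague-Dawley rats (23 days old) were primed with 5 μg estradiol in 20% ethanol/sunflower oil s.c. on two successive days and used 24 h after the last injection. The 18F tracer (51 μCi, specific activity 30 Ci/mmol) in 10% ethanol/saline was given iv in the tail vein under ether anesthesia. Rats were decapitated at 3 h, and organs were weighed and gamma counted. Ratio of %ID/g, n = 5.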

[7] = molecular target: T1, Progesterone receptor (Rattus norvegicus); experiment: Tissue distribution in uterus/blood 1 hr after [18F]4 injection into estrogen-primed immature rats co-injected with uterine uptake blocker (ORG 2058); assay type: functional, tissue-based; method in brief: as §2
[8] = molecular target: T1, Progesterone receptor (Rattus norvegicus); experiment: Tissue distribution in bone 3 hr after [18F]4 injection into estrogen-primed immature rats; assay type: functional, tissue-based; settings: Bone element; method in brief: as §4
[9] = molecular target: T1, Progesterone receptor (Rattus norvegicus); experiment: Tissue distribution in lung 1 hr after [18F]4 injection into estrogen-primed immature rats co-injected with uterine uptake blocker (ORG 2058); assay type: functional, tissue-based; method in brief: as §2
[10] = molecular target: T1, Progesterone receptor (Rattus norvegicus); experiment: Tissue distribution in ovaries 1 hr after [18F]4 injection into estrogen-primed immature rats at low dose; assay type: functional, tissue-based; settings: Female gonad; method in brief: as §3
[11] = molecular target: T1, Progesterone receptor (Rattus norvegicus); experiment: Tissue distribution in fat 1 hr after [18F]4 injection into estrogen-primed immature rats co-injected with uterine uptake blocker (ORG 2058); assay type: functional, tissue-based; settings: Adipose tissue; method in brief: as §2
[12] = molecular target: T1, Progesterone receptor (Rattus norvegicus); experiment: Tissue distribution in liver 1 hr after [18F]4 injection into estrogen-primed immature rats at normal dose; assay type: functional, tissue-based; method in brief: as §1
[13] = molecular target: T1, Progesterone receptor (Rattus norvegicus); experiment: Tissue distribution in uterus/muscle 1 hr after [18F]4 injection into estrogen-primed immature rats co-injected ORG 2058 (uterine uptake blocker); assay type: functional, tissue-based; method in brief: as §2
[14] = molecular target: T1, Progesterone receptor (Rattus norvegicus); experiment: Tissue distribution in blood 1 hr after [18F]4 injection into estrogen-primed immature rats at low dose; assay type: functional, tissue-based; method in brief: as §3
[15] = molecular target: T1, Progesterone receptor (Rattus norvegicus); experiment: Tissue distribution in uterus 1 hr after [18F]-4 injection into estrogen-primed immature rats co-injected with uterin uptake blocker (ORG 2058); assay type: functional, tissue-based; method in brief: as §2
[16] = molecular target: T1, Progesterone receptor (Rattus norvegicus); experiment: Tissue distribution in ovaries 1 hr after [18F]4 injection into estrogen-primed immature rats co-injected with uterine uptake blocker (ORG2058); assay type: functional, tissue-based; settings: Female gonad; method in brief: as §2
[17] = molecular target: T1, Progesterone receptor (Rattus norvegicus); experiment: Tissue distribution in ovaries 3 hr after [18F]4 injection into estrogen-primed immature rats; assay type: functional, tissue-based; settings: Female gonad; method in brief: as §4
[18] = molecular target: T1, Progesterone receptor (Rattus norvegicus); experiment: Tissue distribution in blood 1 hr after [18F]4 injection into estrogen-primed immature rats at normal dose; assay type: functional, tissue-based; method in brief: as §1
[19] = molecular target: T1, Progesterone receptor (Rattus norvegicus); experiment: Tissue distribution in kidney 1 hr after [18F]4 injection into estrogen-primed immature rats co-injected with uterine uptake blocker ([…]); assay type: functional, tissue-based; method in brief: as §2
[20] = molecular target: T1, Progesterone receptor (Rattus norvegicus); experiment: Tissue distribution in uterus/blood 3 hr after [18F]4 injection into estrogen-primed immature rats at low dose; assay type: functional, tissue-based
[21] = molecular target: T1, Progesterone receptor (Rattus norvegicus); experiment: Tissue distribution in bone 1 hr after [18F]4 injection into estrogen-primed immature rats at normal dose; assay type: functional, tissue-based; settings: Bone element; method in brief: as §1
[22] = Partition coefficient (logP); assay type: physicochemical; settings: octanol/water
Method in brief: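 Octanol/water partition measured as log P by the Minick method. For some reference progestins, log P was also measured by shake flask.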

[23] = molecular target: T1, Progesterone receptor (Rattus norvegicus); experiment: Tissue distribution in kidney 1 hr after [18F]4 injection into estrogen-primed immature rats at low dose; assay type: functional, tissue-based; method in brief: as §3
[24] = molecular target: T1, Progesterone receptor (Rattus norvegicus); experiment: Tissue distribution in uterus/blood 1 hr after [18F]4 injection into estrogen-primed immature rats at normal dose; assay type: functional, tissue-based; method in brief: as §1
[25] = molecular target: T1, Progesterone receptor (Rattus norvegicus); experiment: Tissue distribution in lung 3 hr after [18F]4 injection into estrogen-primed immature rats; assay type: functional, tissue-based; method in brief: as §4

Injected dose/g [1]	Injected dose/g [2]	Injected dose/g [3]	Injected dose/g [4]	Injected dose/g [5]	uterus/muscle ratio [6]	uterus/blood ratio [7]	Injected dose/g [8]	Injected dose/g [9]	Injected dose/g [10]	Injected dose/g [11]	Injected dose/g [12]	uterus/muscle ratio [13]	Injected dose/g [14]	Injected dose/g [15]	Injected dose/g [16]	Injected dose/g [17]	Injected dose/g [18]	Injected dose/g [19]	uterus/blood ratio [20]	Structure (SMILES)	other results
5.76%	3.16%	3.3%	0.49%	0.76%	4.61	3.06	1.69%	1.26%	3.68%	3.77%	3.41%	1.69	0.52%	1.27%	2.29%	2.19%	0.47%	2.18%	7.57	CC(=O)[C@@]12O[C@](C)(c3ccc(F)cc3)O[C@@H]1CC1C3CCC4=CC(=O)CC[C@]4(C)C3CC[C@@]12C (stereo not given in full)	Injected dose/g [21]: 1.76%; logP [22]: 5.71; Injected dose/g [23]: 2.27%; uterus/blood ratio [24]: 6.59; Injected dose/g [25]: 0.91%
3.53%	3.56%	4.06%	0.16%	0.35%	27.9	3.69	0.64%	0.54%	2.66%	2.76%	4.25%	2.42	0.28%	0.86%	1.37%	1.78%	0.26%	1.28%	38	C[C@@]1(c2ccc(F)cc2)O[C@@H]2CC3C4CCC5=CC(=O)CC[C@@H]5C4CC[C@]3(C)[C@]2(C(=O)CO)O1 (stereo not given in full)	Injected dose/g [21]: 0.62%; logP [22]: 4.92; Injected dose/g [23]: 1.57%; uterus/blood ratio [24]: 14; Injected dose/g [25]: 0.22%
